Bioassay records (PubChem BioAssay)
MrgX1 PAM: positive allosteric modulators of MrgX1, primary screen, HEK293 cells, Fluo-4 calcium flux; FDSS; active compounds read high; B-score at 10 µM; 310,000 compounds, 0.63% hits; Mas-related G-protein coupled receptor member X1 (Homo sapiens), Q96LB2;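 active = plate-corrected calcium response at least 3 library SD above typical, normal starting fluorescence, not activating the receptor alone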;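 also: compound read alongside a low EC10 to EC30 dose of BAM8-22 agonist; peak minus trough fluorescence over baseline measured at the second addition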
Target sequence (Q96LB2 whole entry, looked up): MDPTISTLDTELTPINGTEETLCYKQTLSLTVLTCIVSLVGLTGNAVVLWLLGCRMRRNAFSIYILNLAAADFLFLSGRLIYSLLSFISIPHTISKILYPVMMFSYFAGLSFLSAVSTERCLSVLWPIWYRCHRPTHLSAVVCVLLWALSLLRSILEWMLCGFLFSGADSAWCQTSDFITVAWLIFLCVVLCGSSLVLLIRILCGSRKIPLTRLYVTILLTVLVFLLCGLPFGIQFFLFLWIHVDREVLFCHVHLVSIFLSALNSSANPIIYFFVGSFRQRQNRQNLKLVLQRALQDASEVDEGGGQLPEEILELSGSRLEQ
MrgX1 antag: antagonists of human MrgX1 receptor, primary screen, HEK293 cells, Fluo-4 calcium flux; Mas-related G-protein coupled receptor member X1 (Homo sapiens), Q96LB2; BAM8-22 antagonism; active compounds read low; B-score at 10 µM; 310,000 compounds, 1.3% hits;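 active = calcium-response B-score plate-corrected more than 3 library SD below zero, starting fluorescence within 5 deviations, no agonist response on first addition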;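 also: peak minus trough fluorescence over baseline after final BAM8-22 challenge near maximal dose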
MrgX1 agonist: agonists of human MrgX1 receptor, primary screen, HEK293 cells, Fluo-4 calcium flux; Fluo-4 calcium fluorescence, agonist mode; active compounds read high; B-score at 10 µM; 310,000 compounds, 0.44% hits; AID 588627, 2011;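 active = calcium response B-score plate-corrected fluorescence ratio at least 3 library SD, with starting fluorescence B-score inside 5 SD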
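System: HEK293 cells stably expressing human MrgX1 receptor; Dosing: test compound in the initial addition of three; Schedule: overnight plating, then 30 min 37 °C plus 30 min room-temperature dye loading; Detection: kinetic calcium dye fluorescence, Fluo-4 NW; Controls: per-plate positive and negative controls for Z′ factor.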
RGS4 pot: RGS4 potentiators or activators, primary screen, cell-based, HEK293 M3R inducible RGS4, calcium flux. 310,000 compounds, 0.92% hits. carbachol calcium flux Fluo4; active compounds read low. AID 463111, 2010. B-score at 10 µM;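 active = B-score of the integrated calcium signal more than 4 SD below the library mean, with starting fluorescence not abnormally high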;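 also: negative B-score means reduced calcium response which marks RGS4 activation or potentiation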
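Test system: HEK293 cells with stable M3R and inducible RGS4; also added: carbachol at ECmax as muscarinic agonist stimulus; schedule: dye loading 30 min 37 °C, buffer rest 30 min RT; technique: kinetic calcium fluorescence imaging with Fluo4-AM dye, 2 µM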
RGS4 inh: RGS4 inhibitors, primary screen, cell-based, HEK293 M3R inducible RGS4, calcium flux | Fluo-4 calcium flux; active compounds read high; triggered by carbachol at its EC20 | B-score at 10 µM | 310,000 compounds, 0.45% hits;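 active = B-score, a plate-corrected calcium signal, over three deviations above library mean, with baseline fluorescence within five deviations of library mean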;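 also: RGS4 expression induced by doxycycline in cells with stable M3 receptor; B-score is computed from the integrated fluorescence ratio over baseline after carbachol; higher B-score means a larger calcium signal and so more RGS4 inhibition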
Target sequence (P49798 whole entry, looked up): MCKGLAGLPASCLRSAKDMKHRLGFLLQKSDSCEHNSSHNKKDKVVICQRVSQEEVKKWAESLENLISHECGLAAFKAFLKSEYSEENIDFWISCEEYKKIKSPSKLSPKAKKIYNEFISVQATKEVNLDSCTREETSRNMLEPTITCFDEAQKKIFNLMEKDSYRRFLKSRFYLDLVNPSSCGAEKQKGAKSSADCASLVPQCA
RGS4 inh valid: enhanced carbachol calcium response, M3R/RGS4 cells, RGS4 inhibitor project, cell-based, validation screen, HEK293 M3R/RGS4, calcium flux. shares compounds with RGS4 inh. carbachol calcium Fluo-4 fluorescence; carbachol added at its EC20; 0 = buffer wells, 100 = carbachol control. calcium response, % at 10 µM. 1,700 compounds, 65% hits. AID 492999, 2010;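 active = duplicate-averaged calcium response above the buffer-only control mean plus 5 SD of those controls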;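 also: integrated fluorescence ratio F max minus min over baseline F0; higher response in RGS4-induced cells means RGS4 inhibition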
RGS4 uninduced: carbachol calcium response in non-induced M3R cells, confirmation, counter-screen for RGS4 inhibitor project, cell-based, HEK293 M3R; shares compounds with RGS4 inh; carbachol calcium Fluo-4; submaximal (EC20) carbachol stimulus; buffer wells 0%, carbachol control wells 100%; activity (percent), % at 10 µM; 1,900 compounds, 20% hits; AID 493000, 2010; call rule not given here;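 also: RGS4 induction absent so cells express M3R without RGS4; higher means more calcium signal and flags a non-specific hit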
M3R basal Ca ctr: second RGS4 inhibitor counter-screen in uninduced cells lacking carbachol | 1,900 compounds, 22% hits | calcium response (agonist-mode artifact), % at 10 µM | HEK293 M3R/RGS4 non-induced, Fluo-4 calcium, no carbachol; normalised: buffer wells 0%, carbachol wells 100% | AID 493001 | shares compounds with RGS4 inh;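 active = duplicate-averaged calcium rise in uninduced cells above buffer wells' mean plus 5 SD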
Each line names hits and unclear results; the compound was inactive in the other large screens (follow-up assays come after a bar, where shown). Shown are actives, neighbours in structure and some others; about 3.5% of the full set was active somewhere.

COC(=O)[C@@H]1C[C@@]2(O)[C@H](O)[C@H](O)[C@H](O)C[C@H]2N1Cc1ccc(-c2ccccc2)cc1	none
CCN(C(=O)COC(=O)/C=C/c1cnc2ccccc2n1)c1ccccc1	none
CCC(=O)Nc1ccc(S(=O)(=O)N2CCOCC2)cc1	none
Cc1ccc(-n2nc3c(=O)n(CC(=O)NCc4cccs4)nc(C)c3c2C)cc1	RGS4 inh 4.86 | RGS4 inh valid inactive | RGS4 uninduced inactive | M3R basal Ca ctr inactive
COc1ccc(/C=C2/C(=O)N(c3nc4ccccc4s3)N=C2CSc2ccc(Cl)cc2)cc1	none
COc1ccc(N2CC(C(=O)N/N=C/c3cc([N+](=O)[O-])ccc3O)CC2=O)cc1 (stereo not drawn)	RGS4 inh 4.98 | RGS4 inh valid 5.0% | RGS4 uninduced inactive | M3R basal Ca ctr inactive
COc1ccc(/C=C/C(=O)c2ccc3c(c2)OCCO3)cc1[N+](=O)[O-]	RGS4 inh 8.1 | RGS4 inh valid 6.0% | RGS4 uninduced inactive | M3R basal Ca ctr inactive
COc1ccccc1/C=C/C(=O)OCC(=O)NCc1ccco1	none
Oc1ccc(Nc2nc(-c3ccc(O)cc3)cs2)cc1	none | RGS4 inh valid inactive | RGS4 uninduced inactive | M3R basal Ca ctr inactive
COc1ccc(NS(=O)(=O)c2cccc(C(=O)NNC(=O)c3ccc(Br)o3)c2)cc1	none
Cc1cc(N=Nc2ccccc2)c(NCC(O)C(O)C(O)CO)cc1C (stereo not drawn)	RGS4 inh 9.62 | RGS4 inh valid 35.5% | RGS4 uninduced 38.0% | M3R basal Ca ctr inactive
O=C(N/C(=C/c1ccco1)C(=O)N1CCCCCC1)c1ccccc1	none
CCOP(=O)(OCC)/C(C#N)=C/c1ccc([N+](=O)[O-])cc1	RGS4 inh 7.4 | RGS4 inh valid 14% | RGS4 uninduced inactive | M3R basal Ca ctr inactive
N#C/C(=C\c1cc([N+](=O)[O-])ccc1Cl)C(N)=O	RGS4 inh 5.8 | RGS4 inh valid 12% | RGS4 uninduced inactive | M3R basal Ca ctr 8.5%
N#Cc1c(N)nc(SCc2ccccn2)c(C#N)c1-c1cccs1	RGS4 inh 4.7 | RGS4 inh valid 9.0% | RGS4 uninduced 42% | M3R basal Ca ctr inactive
CCCOc1ccc(/C=c2\sc3ncnn3c2=O)cc1	RGS4 inh 5.75 | RGS4 inh valid 9.0% | RGS4 uninduced 49.0% | M3R basal Ca ctr 13.5%
Cc1ccc(OCC(=O)N2CCc3ccccc3C2)cc1	none
O=C(Cn1nc(C(F)F)cc1C(F)F)NNC(=S)Nc1ccc([N+](=O)[O-])cc1	none
COCCCNC(=O)CN1C(=O)COc2ccc(S(=O)(=O)N3CCOCC3)cc21	none | RGS4 inh valid inactive | RGS4 uninduced inactive | M3R basal Ca ctr inactive
O=C(O)c1cc2c([nH]c1=O)CCCC2	none
CCOC(=O)Cc1csc(NC(=O)c2cccs2)n1	none
COc1ccc(-c2csc(Nc3cc(C)ccn3)n2)cc1OC	none | RGS4 inh valid inactive | RGS4 uninduced inactive | M3R basal Ca ctr inactive
O=C(CNC(=O)c1ccco1)NCC(=O)OCc1ccc(Cl)cc1Cl	none
Cc1cc(F)ccc1S(=O)(=O)Nc1ccccc1C(=O)NCc1ccccn1	none
COc1cccc(/C=N/NC(=O)CSc2ccccc2C)c1O	RGS4 inh 5.9 | RGS4 inh valid 64% | RGS4 uninduced inactive | M3R basal Ca ctr inactive
O=C(CN(C(=O)CNS(=O)(=O)c1ccc(F)cc1)c1ccccc1)NCc1ccco1	none | RGS4 inh valid inactive | RGS4 uninduced inactive | M3R basal Ca ctr inactive
CN1C/C(=C/c2ccncc2)C(=O)/C(=C/c2ccncc2)C1	RGS4 inh 21 | RGS4 inh valid 80% | RGS4 uninduced inactive | M3R basal Ca ctr inactive
O=C(Cc1ccccc1)Nc1cccc(N2C(=O)C=CC2=O)c1	RGS4 inh 7.52 | RGS4 inh valid 12.0% | RGS4 uninduced inactive | M3R basal Ca ctr 41.5%
O=[N+]([O-])c1ccc(C2Oc3ccccc3C3CC(c4ccccc4)=NN32)s1 (stereo not drawn)	none (no result: RGS4 pot, RGS4 inh)
Cc1cccc(NC(=O)c2cccnc2)c1	none
Cc1ccc(/C=C/c2nc3ccccc3[nH]2)o1	RGS4 inh 14 | RGS4 inh valid inactive | RGS4 uninduced inactive | M3R basal Ca ctr inactive
CC(OC(=O)Cc1ccc(F)cc1)C(=O)NCc1ccc2c(c1)OCO2 (stereo not drawn)	none
CSC1=NCCN1C(=O)c1c(F)cccc1F	none
CC(C)(C)c1cccc(/C=N/O)c1O	RGS4 inh 11 | RGS4 inh valid 24% | RGS4 uninduced 44% | M3R basal Ca ctr inactive
O=C(c1cc(COc2ccc(F)cc2Cl)on1)N1CCC(c2ccncc2)CC1	none
COc1ccc(CN2CCN(C3CCC3)CC2CCO)c(C)c1C (stereo not drawn)	none
COc1ccc(/C=N/NC(=O)c2ccc3c(c2)OCCO3)cc1[N+](=O)[O-]	none
c1ccc(C(c2ccccc2)c2noc(CN3CCN(C4CCCC4)CC3)n2)cc1	none
CCCCCCCNC(=O)CN1C(=O)CSc2ccc(S(=O)(=O)N3CCOCC3)cc21	none
Cc1ccc2nc(Cl)c(/C=C/C(=O)c3ccco3)cc2c1	none | RGS4 inh valid inactive | RGS4 uninduced 50% | M3R basal Ca ctr inactive
COc1cc2c(cc1OC)CN(CCC(=O)c1ccc(Br)cc1)CC2	RGS4 inh 21.3 | RGS4 inh valid 53.5% | RGS4 uninduced inactive | M3R basal Ca ctr 27.5%
O=[N+]([O-])c1ccccc1S(=O)(=O)N1CCN(Cc2ccc3c(c2)OCO3)CC1	none
COc1ccc(N(C)C(=O)c2ccc(NC(=O)CCS(=O)(=O)c3cccs3)cc2)cc1	none
CC(C)CNC(=S)NC1CC2CCC(C1)N2Cc1ccccc1 (stereo not drawn)	none
CCCN(C(=O)c1ccccc1Cc1ccccc1)C1CCS(=O)(=O)C1 (stereo not drawn)	none
